Laboratory results: ChEMBL document CHEMBL3632511, “Oxopyrido[2,3-d]pyrimidines as Covalent L858R/T790M Mutant Selective Epidermal Growth Factor Receptor (EGFR) Inhibitors” (ACS Med Chem Lett, 2015)
Blank lines part the entries; values can stand above or below the molecule they belong to.

What was measured:
[1] = system: NCI-H1975; experiment: Cytotoxicity against human NCI-H1975 cells harboring EGFR L858R/T790M double mutant assessed as inhibition of cell proliferation after 72 hrs by CellTiter-Glo assay; type: functional, cell-based; settings: NCI-H1975, 72 h
[2] = Cytotoxicity against human HCC827 cells harboring EGFR 746 to 750 deletion mutant assessed as inhibition of cell proliferation after 72 hrs by CellTiter-Glo assay; type: functional, cell-based; settings: HCC827, 72 h
[3] = system: A-431; experiment: Cytotoxicity against human A431 cells expressing wild-type EGFR assessed as inhibition of cell proliferation after 72 hrs by CellTiter-Glo assay; type: cell-based; settings: A-431, 72 h
[4] = target: T1, Epidermal growth factor receptor (Homo sapiens, UniProt P00533); experiment: Binding affinity to wild type EGFR (unknown origin)
[5] = target: T2, Epidermal growth factor receptor (Homo sapiens, UniProt P00533, L858R/T790M); experiment: Binding affinity to EGFR T790M/L858R double mutant (unknown origin); type: protein assay
[6] = target: T2, Epidermal growth factor receptor; experiment: Inhibition of EGFR L858R/T790M double mutant phosphorylation in human NCI-H1975 cells after 60 mins by mesoscale multiplex assay; type: cell-based
[7] = target: Epidermal growth factor receptor (Homo sapiens, UniProt P00533, 746-750DEL); experiment: Inhibition of EGFR 746 to 750 deletion mutant phosphorylation in human HCC827 cells after 60 mins by mesoscale multiplex assay; type: cell-based
[8] = target: T1, Epidermal growth factor receptor; experiment: Inhibition of wild type EGFR phosphorylation in human A431 cells after 60 mins by mesoscale multiplex assay; type: cell-based, A-431
[9] = Selectivity ratio of IC50 for wild type EGFR phosphorylation in human A431 cells to IC50 for EGFR L858R/T790M double mutant phosphorylation in human NCI-H1975 cells; type: ADME, cell-based
[10] = Selectivity ratio of IC50 for wild type EGFR phosphorylation in human A431 cells to IC50 for EGFR 746 to 750 deletion mutant phosphorylation in human HCC827 cells; type: ADME, cell-based
[11] = Clearance in Sprague-Dawley rat at 1 mg/kg, iv; type: ADME, organism-based; settings: Sprague-Dawley, in vivo
Outline: (§1)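 Male Sprague Dawley rats, 3 animals per route; mean values. IV dose 1 mg/kg as a DMSO solution. Oral dose 10 mg/kg, in one of three vehicles by compound: 1% Pluronic F68/2% HPMC/15% HPBCD/82% water–methanesulfonic acid pH 4.5; 20% HPBCD/80% water–methanesulfonic acid pH 4.0; or 1% Pluronic F68/2% HPMC/97% water–methanesulfonic acid pH 4.0.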

[12] = Volume of distribution at steady state in Sprague-Dawley rat at 1 mg/kg, iv; type: ADME, organism-based; settings: in vivo, read-out: Vdss; outline: as §1
[13] = Half life in Sprague-Dawley rat at 1 mg/kg, iv; type: ADME, organism-based; settings: in vivo; outline: as §1
[14] = AUC (0 to infinity) in Sprague-Dawley rat at 10 mg/kg, po; type: ADME, organism-based; parameters: dose 10 mg/kg, route oral, time infinity; settings: Sprague-Dawley, in vivo; outline: as §1
[15] = Oral bioavailability in Sprague-Dawley rat at 10 mg/kg; type: ADME, organism-based; settings: Sprague-Dawley, in vivo; outline: as §1
[16] = system: Mus musculus; experiment: In vivo inhibition of EGFR L858R/T790M double mutant phosphorylation in human NCI-H1975 cells xenografted in athymic nude mouse at 30 mg/kg, po measured at 4 hrs by mesoscale multiplex assay relative to control; type: functional
Outline: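 Female athymic nude mice carried matrigel plugs holding 5 x 10⁶ H1975 cells, n = 3 per group. Control or compound given at 30 mg/kg po. Plugs and plasma taken 4 h after dosing. p-EGFR in plug measured by quantitative MSD assay, given as % p-EGFR/PRAS40 vs control.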

[17] = system: human MDR1 (P-gp); experiment: Efflux ratio of permeability across pig LLC-PK1 cells transfected with human MDR1 gene; type: ADME, cell-based, Sus scrofa
[18] = system: NCI-H1975; experiment: Antitumor activity against human NCI-H1975 cells xenografted in athymic nude mouse assessed as tumor growth inhibition at 30 mg/kg, po qd administered for 2 weeks started on day 6 post tumor implantation measured on day 19 relative to control; type: functional; settings: read-out: TGI
[19] = species: Rattus norvegicus; experiment: Hepatobiliary toxicity in Sprague-Dawley rat measured for 4 days; type: organism-based; settings: in vivo, 96 h
[20] = system: Mus musculus; experiment: In vivo inhibition of EGFR L858R/T790M double mutant phosphorylation in human NCI-H1975 cells xenografted in athymic nude mouse at 30 mg/kg, po measured at >12 hrs by mesoscale multiplex assay relative to control; type: functional
Outline: (§2)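 Time-course PD in mice carrying matrigel plugs of H1975 cells after a single oral dose of 30 mg/kg. Tumor cell plugs and plasma harvested at 2, 4, 8, 12 and 24 h post dose. Plug p-EGFR measured, and plasma drug concentration taken for Cmax.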

[21] = system: Mus musculus; experiment: Toxicity in athymic nude mouse xenografted with human NCI-H1975 cells assessed as change in body weight at 30 mg/kg, po qd administered for 2 weeks started on day 6 post tumor implantation; type: organism-based; settings: in vivo, 336 h
[22] = AUC (0 to infinity) in athymic nude mouse xenografted with human NCI-H1975 cells at 30 mg/kg, po; type: ADME, organism-based; parameters: dose 30 mg/kg, route oral, time infinity; settings: in vivo
[23] = AUC (0 to t) in athymic nude mouse xenografted with human NCI-H1975 cells at 30 mg/kg, po qd administered for 2 weeks started on day 6 post tumor implantation; type: ADME, organism-based; settings: in vivo
[24] = target: T3, Tyrosine-protein kinase BTK (Homo sapiens, UniProt Q06187); experiment: Competitive binding affinity to human BTK at 1 uM in presence of immobilized ligand relative to control
Outline: (§3)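 Kinase selectivity by competitive binding in the ScanMAX KINOMEscan panel of […] protein and lipid kinases. Compound tested at 1 μM; binding expressed as percentage of control (POC).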

[25] = Cmax in athymic nude mouse xenografted with human NCI-H1975 cells at 30 mg/kg, po measured at 2 hrs; type: ADME, organism-based; parameters: dose 30 mg/kg, route oral; settings: in vivo; outline: as §2
[26] = target: Dual specificity protein kinase TTK (Homo sapiens) (UniProt P33981); experiment: Competitive binding affinity to human TTK at 1 uM in presence of immobilized ligand relative to control; outline: as §3
[27] = target: Tyrosine-protein kinase Blk (Homo sapiens, UniProt P51451); experiment: Competitive binding affinity to human BLK in presence of immobilized ligand
[28] = target: T3, Tyrosine-protein kinase BTK; experiment: Competitive binding affinity to human BTK in presence of immobilized ligand
[29] = target: T1, Epidermal growth factor receptor; experiment: Competitive binding affinity to human wild type EGFR in presence of immobilized ligand
[30] = target: Epidermal growth factor receptor (Homo sapiens, UniProt P00533, T790M); experiment: Competitive binding affinity to human EGFR T790M mutant in presence of immobilized ligand; type: protein assay
[31] = target: Receptor tyrosine-protein kinase erbB-2 (Homo sapiens, UniProt P04626); experiment: Competitive binding affinity to human ERBB2 in presence of immobilized ligand
[32] = target: Receptor tyrosine-protein kinase erbB-4 (Homo sapiens, UniProt Q15303); experiment: Competitive binding affinity to human ERBB4 in presence of immobilized ligand
[33] = target: Cyclin-G-associated kinase (Homo sapiens, UniProt O14976); experiment: Competitive binding affinity to human GAK in presence of immobilized ligand
[34] = target: Tyrosine-protein kinase ITK/TSK (Homo sapiens, UniProt Q08881); experiment: Competitive binding affinity to human ITK in presence of immobilized ligand
[35] = target: Tyrosine-protein kinase JAK1 (Homo sapiens, UniProt P23458); experiment: Competitive binding affinity to human JAK1 JH2 domain pseudokinase in presence of immobilized ligand
[36] = target: Tyrosine-protein kinase JAK3 (Homo sapiens, UniProt P52333); experiment: Competitive binding affinity to human JAK3 in presence of immobilized ligand
[37] = target: Dual specificity protein kinase TTK (Homo sapiens, UniProt P33981); experiment: Competitive binding affinity to human TTK in presence of immobilized ligand
[38] = target: Tyrosine-protein kinase TXK (Homo sapiens, UniProt P42681); experiment: Competitive binding affinity to human TXK in presence of immobilized ligand
[39] = Fraction unbound in mouse plasma at 5 uM by rapid equilibrium dialysis method; type: ADME, cell-free
[40] = Fraction unbound in rat plasma at 5 uM by rapid equilibrium dialysis method; type: ADME, cell-free
[41] = Fraction unbound in human plasma at 5 uM by rapid equilibrium dialysis method; type: ADME, cell-free
[42] = Fraction unbound in dog plasma at 5 uM by rapid equilibrium dialysis method; type: ADME, cell-free, Canis lupus familiaris
[43] = system: human MDR1 (P-gp); experiment: Permeability across pig LLC-PK1 cells transfected with human MDR1 gene; type: ADME, cell-based, Sus scrofa; settings: read-out: permeability
[44] = system: rat MDR1 (P-gp); experiment: Permeability across pig LLC-PK1 cells transfected with rat MDR1 gene; type: ADME, cell-based, Sus scrofa; settings: read-out: permeability
[45] = system: rat MDR1 (P-gp); experiment: Efflux ratio of permeability across pig LLC-PK1 cells transfected with rat MDR1 gene; type: ADME, cell-based, Sus scrofa

T1 sequence (P00533 whole entry): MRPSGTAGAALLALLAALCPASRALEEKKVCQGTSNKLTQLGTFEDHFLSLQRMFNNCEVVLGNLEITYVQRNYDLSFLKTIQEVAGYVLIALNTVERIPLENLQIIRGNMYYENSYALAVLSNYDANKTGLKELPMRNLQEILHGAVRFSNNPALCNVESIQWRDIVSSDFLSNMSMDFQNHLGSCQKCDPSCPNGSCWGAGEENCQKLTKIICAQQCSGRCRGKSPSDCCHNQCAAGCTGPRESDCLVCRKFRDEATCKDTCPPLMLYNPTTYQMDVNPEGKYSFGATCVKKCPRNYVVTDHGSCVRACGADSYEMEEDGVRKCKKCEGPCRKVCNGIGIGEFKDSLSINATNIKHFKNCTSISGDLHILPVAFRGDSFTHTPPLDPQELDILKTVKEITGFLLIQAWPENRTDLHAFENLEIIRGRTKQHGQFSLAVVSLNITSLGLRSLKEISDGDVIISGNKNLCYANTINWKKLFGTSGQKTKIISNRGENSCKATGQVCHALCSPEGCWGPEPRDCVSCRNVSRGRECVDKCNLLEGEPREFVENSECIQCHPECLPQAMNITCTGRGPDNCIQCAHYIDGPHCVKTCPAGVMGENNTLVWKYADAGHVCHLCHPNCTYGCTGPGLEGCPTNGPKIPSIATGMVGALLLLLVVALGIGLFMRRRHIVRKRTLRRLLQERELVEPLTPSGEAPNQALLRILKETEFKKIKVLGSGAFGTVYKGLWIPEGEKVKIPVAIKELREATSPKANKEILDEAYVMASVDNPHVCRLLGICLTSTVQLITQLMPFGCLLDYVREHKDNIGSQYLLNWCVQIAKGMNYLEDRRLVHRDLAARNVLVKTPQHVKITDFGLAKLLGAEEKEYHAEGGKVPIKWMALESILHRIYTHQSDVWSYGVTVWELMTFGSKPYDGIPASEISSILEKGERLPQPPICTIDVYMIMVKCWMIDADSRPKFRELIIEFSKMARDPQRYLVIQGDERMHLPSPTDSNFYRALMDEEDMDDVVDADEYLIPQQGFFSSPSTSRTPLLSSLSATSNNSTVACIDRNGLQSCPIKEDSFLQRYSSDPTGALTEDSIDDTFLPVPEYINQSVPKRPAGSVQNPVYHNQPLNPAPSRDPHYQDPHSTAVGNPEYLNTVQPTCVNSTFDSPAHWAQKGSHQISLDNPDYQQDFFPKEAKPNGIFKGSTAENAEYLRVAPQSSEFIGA
T3 sequence (Q06187 whole entry): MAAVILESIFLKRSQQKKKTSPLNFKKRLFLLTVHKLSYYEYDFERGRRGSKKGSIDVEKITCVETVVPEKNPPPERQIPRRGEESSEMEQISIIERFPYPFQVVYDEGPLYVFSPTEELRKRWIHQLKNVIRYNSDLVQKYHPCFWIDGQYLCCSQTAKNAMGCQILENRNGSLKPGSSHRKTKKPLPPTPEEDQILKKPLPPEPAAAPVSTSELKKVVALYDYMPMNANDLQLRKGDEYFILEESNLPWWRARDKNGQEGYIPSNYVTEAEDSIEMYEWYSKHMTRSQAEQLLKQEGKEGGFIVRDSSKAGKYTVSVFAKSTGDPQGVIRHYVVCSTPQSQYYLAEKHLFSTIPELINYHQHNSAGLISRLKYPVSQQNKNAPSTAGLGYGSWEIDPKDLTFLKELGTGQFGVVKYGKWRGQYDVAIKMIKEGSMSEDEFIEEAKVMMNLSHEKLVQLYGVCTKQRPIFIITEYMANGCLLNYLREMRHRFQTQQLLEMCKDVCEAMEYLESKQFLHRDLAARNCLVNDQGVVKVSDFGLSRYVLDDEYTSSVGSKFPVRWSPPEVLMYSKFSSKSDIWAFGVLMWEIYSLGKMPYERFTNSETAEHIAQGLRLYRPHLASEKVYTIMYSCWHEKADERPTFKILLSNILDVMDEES
Sequence of Epidermal growth factor receptor (Homo sapiens, UniProt P00533, 746-750DEL) (P00533 whole entry, looked up, stated change not applied): as the sequence (P00533 whole entry) above
T2 sequence (P00533 25-1210 T790M/L858R limits assumed): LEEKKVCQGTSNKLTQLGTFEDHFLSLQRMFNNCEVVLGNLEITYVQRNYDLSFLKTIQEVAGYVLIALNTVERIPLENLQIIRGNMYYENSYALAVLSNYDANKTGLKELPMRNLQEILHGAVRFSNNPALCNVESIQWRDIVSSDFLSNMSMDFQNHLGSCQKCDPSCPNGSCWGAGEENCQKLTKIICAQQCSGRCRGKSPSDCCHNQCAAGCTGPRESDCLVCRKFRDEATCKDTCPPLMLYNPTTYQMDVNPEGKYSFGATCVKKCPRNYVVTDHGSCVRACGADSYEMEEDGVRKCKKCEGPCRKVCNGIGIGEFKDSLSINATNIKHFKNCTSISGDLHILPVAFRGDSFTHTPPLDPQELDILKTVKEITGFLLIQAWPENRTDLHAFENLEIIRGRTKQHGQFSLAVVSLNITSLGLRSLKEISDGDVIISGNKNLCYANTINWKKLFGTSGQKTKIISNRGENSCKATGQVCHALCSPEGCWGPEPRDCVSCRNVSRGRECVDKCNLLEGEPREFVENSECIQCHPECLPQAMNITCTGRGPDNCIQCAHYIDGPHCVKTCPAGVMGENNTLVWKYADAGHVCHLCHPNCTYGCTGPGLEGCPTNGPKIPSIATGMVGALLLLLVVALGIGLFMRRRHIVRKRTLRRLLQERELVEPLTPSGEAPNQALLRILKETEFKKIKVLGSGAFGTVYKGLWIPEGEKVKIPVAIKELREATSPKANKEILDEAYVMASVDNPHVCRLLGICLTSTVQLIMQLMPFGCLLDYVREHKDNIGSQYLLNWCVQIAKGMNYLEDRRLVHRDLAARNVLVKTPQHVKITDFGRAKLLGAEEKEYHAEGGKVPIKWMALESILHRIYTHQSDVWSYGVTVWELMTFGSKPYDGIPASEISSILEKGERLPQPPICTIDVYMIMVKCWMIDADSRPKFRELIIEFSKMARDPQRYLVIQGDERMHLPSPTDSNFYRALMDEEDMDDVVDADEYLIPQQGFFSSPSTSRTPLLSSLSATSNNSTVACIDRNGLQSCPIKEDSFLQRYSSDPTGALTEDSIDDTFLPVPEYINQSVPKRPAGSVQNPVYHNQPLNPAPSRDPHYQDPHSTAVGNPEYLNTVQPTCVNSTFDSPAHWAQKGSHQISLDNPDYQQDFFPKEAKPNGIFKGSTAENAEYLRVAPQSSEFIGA
Sequence of Dual specificity protein kinase TTK (P33981 whole entry): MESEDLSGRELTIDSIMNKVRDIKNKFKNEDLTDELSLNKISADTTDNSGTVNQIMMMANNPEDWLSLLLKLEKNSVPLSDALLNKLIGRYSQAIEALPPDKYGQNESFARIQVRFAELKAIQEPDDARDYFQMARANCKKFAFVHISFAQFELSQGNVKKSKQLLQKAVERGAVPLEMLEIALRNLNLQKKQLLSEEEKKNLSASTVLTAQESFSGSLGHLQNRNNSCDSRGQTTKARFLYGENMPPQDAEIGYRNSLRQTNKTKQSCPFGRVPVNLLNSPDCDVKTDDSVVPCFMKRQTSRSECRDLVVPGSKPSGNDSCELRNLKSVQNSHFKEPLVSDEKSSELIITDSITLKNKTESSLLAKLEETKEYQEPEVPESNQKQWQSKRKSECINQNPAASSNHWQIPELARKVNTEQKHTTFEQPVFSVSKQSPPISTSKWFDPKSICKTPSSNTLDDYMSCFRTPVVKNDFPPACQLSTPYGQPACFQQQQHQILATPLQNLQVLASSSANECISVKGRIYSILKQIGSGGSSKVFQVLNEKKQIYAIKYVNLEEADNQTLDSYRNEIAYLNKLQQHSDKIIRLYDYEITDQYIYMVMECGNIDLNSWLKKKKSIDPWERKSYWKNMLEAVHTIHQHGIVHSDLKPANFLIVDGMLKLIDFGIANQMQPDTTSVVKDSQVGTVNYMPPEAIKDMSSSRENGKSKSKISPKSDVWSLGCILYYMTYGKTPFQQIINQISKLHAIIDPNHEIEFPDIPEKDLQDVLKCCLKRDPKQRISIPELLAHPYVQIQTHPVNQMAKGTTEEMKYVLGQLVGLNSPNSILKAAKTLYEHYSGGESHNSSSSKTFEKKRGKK

SMILES: C=CC(=O)Nc1cccc(-n2c(=O)cc(C)c3cnc(Nc4ccc(N5CCNCC5)cc4OC)nc32)c1
- IC50 [1]: 68 nM
- IC50 [2]: 211 nM
- IC50 [3]: > 1000 nM

- Kd [4]: 310 nM
- Kd [5]: 2.6 nM
SMILES: C=CC(=O)Nc1cccc(-n2c3nc(Nc4ccc(N5CCC(N(C)C)CC5)cc4OC)ncc3c(=O)n3ccnc23)c1

SMILES: C=CC(=O)Nc1cccc(-n2c(=O)c(OC)cc3cnc(Nc4ccc(N5CCN(C)CC5)cc4OC)nc32)c1
- IC50 [1]: 273 nM
- IC50 [2]: 61 nM
- IC50 [3]: 201 nM

SMILES: C=CC(=O)Nc1cccc(-n2c(=O)c(Cc3ccccc3)cc3cnc(Nc4ccc(N5CCN(C)CC5)cc4OC)nc32)c1
- IC50 [1]: 4 nM
- IC50 [2]: 18 nM
- IC50 [3]: 250 nM

- IC50 [6]: 3 nM
- IC50 [7]: 3 nM
- IC50 [8]: 50 nM
- clearance [11]: 148 mL/min/kg
- Vd [12]: 19 L/kg
- half-life [13]: 84 min
- AUC(0-inf) [14]: 0.18 µM·h
- bioavailability [15]: 6.6%
SMILES: C=CC(=O)Nc1cccc(-n2c(=O)ccc3cnc(Nc4ccc(N5CCN(C)CC5)cc4OC)nc32)c1
- IC50 [1]: 8 nM
- IC50 [2]: 4 nM
- IC50 [3]: 5230 nM
- Ratio IC50 [9]: 17
- Ratio IC50 [10]: 17

SMILES: C=CC(=O)Nc1cccc(-n2c(=O)cc(C)c3cnc(Nc4ccc(N5CCN(C)CC5)cc4)nc32)c1
- IC50 [1]: 4 nM
- IC50 [2]: 7 nM
- IC50 [3]: > 3000 nM
- inhibition in vivo at 30 mg/kg [16]: 5%

- efflux ratio [17]: > 37
- IC50 [7]: 9 nM
- IC50 [8]: 1050 nM
- clearance [11]: 150 mL/min/kg
- Vd [12]: 22 L/kg
- half-life [13]: 270 min
- AUC(0-inf) [14]: 0.66 µM·h
- bioavailability [15]: 10%
- AUC(0-inf) [22]: 0.33 µM·h
- AUC(0-t) at 336 h [23]: 0.56 µM·h
- Activity [24]: 17%
- Cmax [25]: 100 nM
- Activity [26]: 4%
- Kd [27]: 320 nM
- Kd [28]: 290 nM
- Kd [29]: 220 nM
- Kd [30]: 0.96 nM
- Kd [31]: 220 nM
- Kd [32]: 130 nM
- Kd [33]: 430 nM
- Kd [34]: 140 nM
- Kd [35]: 2800 nM
- Kd [36]: 30 nM
- Kd [37]: 81 nM
- Kd [38]: 410 nM
- fraction unbound at 5 µM [39]: 0.25
- fraction unbound at 5 µM [40]: 0.27
- fraction unbound at 5 µM [41]: 0.54
- fraction unbound at 5 µM [42]: 0.46
- Papp [43]: 10 ×10⁻⁶ cm/s
- Papp [44]: 10 ×10⁻⁶ cm/s
- efflux ratio [45]: > 37
SMILES: C=CC(=O)Nc1cccc(-n2c(=O)cc(C)c3cnc(Nc4ccc(OCCN(C)C)cc4OC)nc32)c1
- IC50 [1]: 4 nM
- IC50 [2]: 28 nM
- IC50 [3]: 2400 nM
- Ratio IC50 [9]: > 100
- Ratio IC50 [10]: > 100
- inhibition in vivo at 30 mg/kg [16]: 90%
- inhibition in vivo at 30 mg/kg [18]: 90%
- Activity [19]: Non-toxic
- inhibition in vivo at 30 mg/kg [20]: > 50%
- Activity [21]: Non-toxic
